In ChEMBL document CHEMBL1212762, “In vivo activity of ceftobiprole in murine skin infections due to Staphylococcus aureus and Pseudomonas aeruginosa” (Antimicrob Agents Chemother, 2010):

How the values were obtained:
[1] = Half life in immunocompetent SKH1 mouse plasma at 50 mg/kg, sc; type: ADME, organism-based; set-up: dose 50 mg/kg, route subcutaneous
Staphylococcus aureus [2] = experiment: Antimicrobial activity against methicillin-susceptible Staphylococcus aureus Smith OC 4172 infected in SKH1 mouse assessed as log change in bacterial colony forming unit per gram of skin tissue at 1.6 mg/kg/day, sc (reference value: 1.6 deltalog CFU); type: functional; details: route subcutaneous
[3] = Tmax in immunocompetent SKH1 mouse plasma at 50 mg/kg, sc; type: ADME, organism-based; set-up: dose 50 mg/kg, route subcutaneous
Outline: (§1)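 Female SKH1 hairless mice, immunocompetent or cyclophosphamide-neutropenic, infected s.c. with MRSA OC 8525 or P. aeruginosa OC 4354 on the Cytodex beads (left flank), sterile beads on the right. Single dose 24 h later: s.c. at the nape, or linezolid 50 mg/kg oral. Plasma and skin (DMSO homogenate) sampled over time, HPLC with diode array.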

Staphylococcus aureus [4] = experiment: Antimicrobial activity against methicillin-susceptible Staphylococcus aureus Smith OC 4172 infected in SKH1 mouse assessed as log change in bacterial colony forming unit per gram of skin tissue at 25 mg/kg/day, sc (reference value: 1.6 deltalog CFU); type: functional; details: route subcutaneous
Outline: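 Female hairless immunocompetent SKH1 mice were anaesthetised and injected s.c. with 0.2 ml Cytodex bead inoculum (0.1% vol/vol beads in BHI; 6.7–7.0 log10 CFU/mouse): MSSA OC 4172 in the left flank, MRSA OC 8525 in the right. Drug was given at 1, 3, 25 and 27 h post-infection. At 48 h, flank lesions were excised, weighed and homogenised in saline, then plated on TSA (18 h, 37°C). The value is Δlog CFU/g versus the inoculum, from 5 mice/dose, run twice and pooled.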

Pseudomonas aeruginosa [5] = experiment: Antimicrobial activity against Pseudomonas aeruginosa OC 4354 infected in immunocompromized SKH1 mouse assessed as log change in bacterial colony forming unit at 6.2 mg/kg/day, sc; type: functional; details: route subcutaneous
Outline: (§2)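 Female SKH1 hairless mice made neutropenic with ip cyclophosphamide (150 mg/kg 5 days and 100 mg/kg 1 day before infection). 0.2 ml s.c. Cytodex bead (0.1% vol/vol) inoculum in BHI: OC 4351 left flank, OC 4354 right flank. Drug s.c. at 1, 3, 25, 27 h postinfection. Killed at 48 h; skin homogenised in saline, plated on TSA 18 h 37°C; Δlog CFU/g versus inoculum. 5 mice/dose, run twice.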

[6] = Protein binding in mouse plasma; type: ADME, cell-free; details: read-out: PPB (converted)
Pseudomonas aeruginosa [7] = experiment: Antimicrobial activity against Pseudomonas aeruginosa OC 4351 infected in immunocompromized SKH1 mouse assessed as lesion volume at 25 mg/kg/day, sc measured after 48 hrs postinfection (reference value: 2234 mm3); type: functional; details: route subcutaneous
Pseudomonas aeruginosa [8] = experiment: Antimicrobial activity against Pseudomonas aeruginosa OC 4351 infected in immunocompromized SKH1 mouse assessed as lesion volume at 100 mg/kg/day, sc measured after 48 hrs postinfection (reference value: 2234 mm3); type: functional; details: route subcutaneous
[9] = Half life in immunocompromized SKH1 mouse skin at 50 mg/kg, sc; type: ADME, organism-based, Zone of skin; set-up: dose 50 mg/kg, route subcutaneous; outline: as §1
[10] = fT>MIC in Staphylococcus aureus Smith OC 4172 infected sc dosed SKH1 mouse at 50 mg/kg, sc administered twice at 1 and 3 hrs after infection; type: functional; details: route subcutaneous
Pseudomonas aeruginosa [11] = experiment: Antimicrobial activity against Pseudomonas aeruginosa OC 4354 infected in immunocompromized SKH1 mouse assessed as log change in bacterial colony forming unit at 25 mg/kg/day, sc; type: functional; details: route subcutaneous; outline: as §2
Pseudomonas aeruginosa [12] = experiment: Antimicrobial activity against Pseudomonas aeruginosa OC 4351 infected in immunocompromized SKH1 mouse assessed as log change in bacterial colony forming unit at 100 mg/kg/day, sc; type: functional; details: route subcutaneous; outline: as §2
[13] = Tmax in immunocompetent SKH1 mouse plasma at 12.5 mg/kg, sc; type: ADME, organism-based; set-up: dose 12.5 mg/kg, route subcutaneous; outline: as §1
Pseudomonas aeruginosa [14] = experiment: Antimicrobial activity against Pseudomonas aeruginosa OC 4354 infected in immunocompromized SKH1 mouse assessed as lesion volume at 100 mg/kg/day, sc measured after 48 hrs postinfection (reference value: 2195 mm3); type: functional; details: route subcutaneous
Zone of skin [15] = experiment: fCmax in immunocompromized SKH1 mouse skin at 50 mg/kg, sc; type: ADME, organism-based; set-up: dose 50 mg/kg, route subcutaneous; details: in vivo; outline: as §1
Zone of skin [16] = experiment: fAUC (0-infinity) in Staphylococcus aureus infected immunocompetent SKH1 mouse skin at 50 mg/kg, sc; type: ADME, organism-based; set-up: dose 50 mg/kg, route subcutaneous; details: in vivo; outline: as §1
Pseudomonas aeruginosa [17] = experiment: Antimicrobial activity against Pseudomonas aeruginosa OC 4354 infected in immunocompromized SKH1 mouse assessed as lesion volume at 25 mg/kg/day, sc measured after 48 hrs postinfection (reference value: 2195 mm3); type: functional; details: route subcutaneous
[18] = fT>MIC in Staphylococcus aureus OC 8525 infected sc dosed SKH1 mouse administered in 24 hrs dosing interval; type: functional
Outline: (§3)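 Plasma levels came from female hairless SKH1 mice given single s.c. doses at the nape 24 h after flank s.c. infection with Cytodex beads. S. aureus work used immunocompetent mice. P. aeruginosa work used mice made neutropenic with cyclophosphamide i.p., 150 mg/kg at day −5 and 100 mg/kg at day −1. Drug assayed by HPLC with diode-array detection. Noncompartmental analysis.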

[19] = fT>MIC in Pseudomonas aeruginosa OC 4354 infected sc dosed SKH1 mouse administered in 24 hrs dosing interval; type: functional; outline: as §3
Staphylococcus aureus [20] = experiment: Antimicrobial activity against methicillin-susceptible Staphylococcus aureus Smith OC 4172 infected immunocompetent SKH1 mouse assessed as lesion volume at 25 mg/kg/day, sc measured after 48 hrs postinfection (reference value: 1181 mm3); details: route subcutaneous
Staphylococcus aureus [21] = experiment: Antimicrobial activity against methicillin-resistant Staphylococcus aureus OC 8525 infected immunocompetent SKH1 mouse assessed as lesion volume at 6.2 mg/kg/day, sc measured after 48 hrs postinfection (reference value: 1535 mm3); details: route subcutaneous
Staphylococcus aureus [22] = experiment: Antimicrobial activity against methicillin-resistant Staphylococcus aureus OC 8525 infected immunocompetent SKH1 mouse assessed as lesion volume at 100 mg/kg/day, sc measured after 48 hrs postinfection (reference value: 1535 mm3); details: route subcutaneous
Pseudomonas aeruginosa [23] = experiment: Antimicrobial activity against Pseudomonas aeruginosa OC 4351 infected in immunocompromized SKH1 mouse assessed as log change in bacterial colony forming units at 25 mg/kg/day, sc; type: functional; details: route subcutaneous; outline: as §2
[24] = fT>MIC in Pseudomonas aeruginosa OC 4351 infected sc dosed SKH1 mouse at 50 mg/kg, sc administered twice at 1 and 3 hrs after infection; type: functional; details: route subcutaneous
Staphylococcus aureus [25] = experiment: Antimicrobial activity against methicillin-susceptible Staphylococcus aureus Smith OC 4172 infected immunocompetent SKH1 mouse assessed as lesion volume at 100 mg/kg/day, sc measured after 48 hrs postinfection (reference value: 1181 mm3); details: route subcutaneous
Pseudomonas aeruginosa [26] = experiment: Antimicrobial activity against Pseudomonas aeruginosa OC 4354 infected in immunocompromized SKH1 mouse assessed as lesion volume at 6.2 mg/kg/day, sc measured after 48 hrs postinfection (reference value: 2195 mm3); type: functional; details: route subcutaneous
Zone of skin [27] = experiment: fCmax in Staphylococcus aureus infected immunocompetent SKH1 mouse skin at 50 mg/kg, sc; type: ADME, organism-based; set-up: dose 50 mg/kg, route subcutaneous; details: in vivo; outline: as §1
[28] = Half life in Pseudomonas aeruginosa infected immunocompromized SKH1 mouse skin at 50 mg/kg, sc

Question: For `Nc1nc(/C(=N/O)C(=O)N[C@@H]2C(=O)N3C(C(=O)O)=C(/C=C4\CCN([C@@H]5CCNC5)C4=O)CS[C@H]23)ns1` [CEFTOBIPROLE], which half-life [1] is on record?
Answer: The half-life was 13 min.

Question: And the deltalog10CFU (Staphylococcus aureus [2])?
Answer: Its deltalog10CFU is -1.

Question: And the Tmax [3]?
Answer: Its Tmax is 7.5 min.

Question: And the deltalog10CFU (Staphylococcus aureus [4])?
Answer: The deltalog10CFU was 1.5.

Question: And the deltalog10CFU (Pseudomonas aeruginosa [5])?
Answer: The deltalog10CFU was -0.4.

Question: And the fraction unbound [6]?
Answer: The fraction unbound was 0.84.

Question: What about the Activity (Pseudomonas aeruginosa [7]) of the same compound?
Answer: The Activity was 552 mm3.

Question: And the Activity (Pseudomonas aeruginosa [8])?
Answer: Its Activity is 389 mm3.

Question: And the half-life [9]?
Answer: The half-life was 30 min.

Question: And the “fT>MIC” value [10]?
Answer: The value was greater than 4 h.

Question: What about the deltalog10CFU (Pseudomonas aeruginosa [11]) of the same compound?
Answer: Its deltalog10CFU is -1.3.

Question: What about the deltalog10CFU (Pseudomonas aeruginosa [12]) of the same compound?
Answer: Its deltalog10CFU is -1.1.

Question: And the Tmax [13]?
Answer: The Tmax was 7.5 min.

Question: What about the Activity (Pseudomonas aeruginosa [14]) of the same compound?
Answer: Its Activity is 373 mm3.

Question: What about the fCmax (Zone of skin [15]) of the same compound?
Answer: The fCmax was 17 µg/g.

Question: What about the fAUC (Zone of skin [16]) of the same compound?
Answer: Its fAUC is 652 µg·min/mL.

Question: What about the Activity (Pseudomonas aeruginosa [17]) of the same compound?
Answer: Its Activity is 580 mm3.

Question: What about the “fT>MIC” value [18] of the same compound?
Answer: The value was 13.8%.

Question: What about the “fT>MIC” value [19] of the same compound?
Answer: The value was 9.1%.

Question: And the Activity (Staphylococcus aureus [20])?
Answer: Its Activity is 640 mm3.

Question: And the Activity (Staphylococcus aureus [21])?
Answer: Its Activity is 896 mm3.

Question: And the Activity (Staphylococcus aureus [22])?
Answer: Its Activity is 484 mm3.

Question: What about the deltalog10CFU (Pseudomonas aeruginosa [23]) of the same compound?
Answer: Its deltalog10CFU is -0.9.

Question: And the “fT>MIC” value [24]?
Answer: Its value is 2.2 h.

Question: And the Activity (Staphylococcus aureus [25])?
Answer: The Activity was 555 mm3.

Question: And the Activity (Pseudomonas aeruginosa [26])?
Answer: Its Activity is 1028 mm3.

Question: And the fCmax (Zone of skin [27])?
Answer: The fCmax was 13 µg/g.

Question: And the half-life [28]?
Answer: Its half-life is 76 min.
